From ChEMBL document CHEMBL4311947, “Discovery of Novel Naphthylphenylketone and Naphthylphenylamine Derivatives as Cell Division Cycle 25B (CDC25B) Phosphatase Inhibitors: Design, Synthesis, Inhibition Mechanism, and in Vitro Efficacy against Melanoma Cell Lines” (J Med Chem, 2019) come the findings set out here.

One test concerns A2058. Description: Cytotoxicity against human A2058 cells at 50 uM after 48 hrs by MTT assay. Type of test: functional, cell-based. In a few lines: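 Cells seeded at 4×10^4/well, treated 24 h after plating with inhibitor or 0.5% (v/v) DMSO vehicle for 24, 48 or 72 h. MTT added, 3 h at 37°C under 5% CO2, formazan solubilised, absorbance at 570 nm. Viability in arbitrary units, mean ± SE of at least three independent experiments versus control. Cells grown in DMEM/10% FBS at 37°C, 5% CO2; BJ-5ta cultured in 4:1 DMEM/Medium 199 with hygromycin B.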
On the technique in general: Tetrazolium dyes change colour on reduction, which living cells bring about.

For test [1], the target named is T1, M-phase inducer phosphatase 2 (Homo sapiens) (UniProt P30305).
T1 sequence (whole entry): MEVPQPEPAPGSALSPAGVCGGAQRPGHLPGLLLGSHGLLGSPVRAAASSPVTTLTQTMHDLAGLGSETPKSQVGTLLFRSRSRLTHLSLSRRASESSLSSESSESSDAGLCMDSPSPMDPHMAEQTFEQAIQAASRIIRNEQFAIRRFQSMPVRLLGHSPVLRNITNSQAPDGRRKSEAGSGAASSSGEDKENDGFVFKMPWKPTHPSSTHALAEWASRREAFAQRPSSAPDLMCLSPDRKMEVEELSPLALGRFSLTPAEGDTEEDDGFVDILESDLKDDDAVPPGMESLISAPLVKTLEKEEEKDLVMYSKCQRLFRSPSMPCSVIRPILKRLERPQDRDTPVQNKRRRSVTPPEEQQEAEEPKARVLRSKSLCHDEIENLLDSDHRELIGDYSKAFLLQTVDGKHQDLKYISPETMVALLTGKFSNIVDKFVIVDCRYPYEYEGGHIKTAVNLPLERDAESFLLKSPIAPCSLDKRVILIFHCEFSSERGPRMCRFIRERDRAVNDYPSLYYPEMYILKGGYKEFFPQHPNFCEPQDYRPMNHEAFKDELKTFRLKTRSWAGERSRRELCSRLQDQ
Put plainly: Inhibition of N-terminal His6-tagged human CDC25B (377 to 550 residues) expressed in Escherichia coli BL21(DE3) cells assessed as reduction in Vmax using OMFP as substrate by double reciprocal Lineweaver-Burk plot analysis. In a few lines:
(§1)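 Recombinant CDC25 form (15–25 nM) in 20 mM Tris-HCl pH 7.8, 0.5 mM TCEP, 1% (v/v) DMSO, with or without inhibitor. Reaction started with 0.5–25 µM OMFP; O-methylfluorescein formation followed continuously at 30°C (ex 485/em 530 nm). Initial rates (AU/min) analysed in Lineweaver-Burk plots for Vmax, KM and mechanism; Ki averaged from at least three independent experiments, only roughly estimated for mixed inhibition.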

The target of test [2] is T2, M-phase inducer phosphatase 2 (Homo sapiens, UniProt P30305).
T2 sequence (P30305 whole entry): T1 sequence (whole entry)
Description: Uncompetitive inhibition of N-terminal His6-tagged human CDC25B (377 to 550 residues) expressed in Escherichia coli BL21(DE3) cells using OMFP as substrate by double reciprocal Lineweaver-Burk plot analysis. In a few lines: as §1

The target in test [3] is T2, M-phase inducer phosphatase 2. Description: Mixed inhibition of N-terminal His6-tagged human CDC25B (377 to 550 residues) expressed in Escherichia coli BL21(DE3) cells using OMFP as substrate by double reciprocal Lineweaver-Burk plot analysis. In a few lines:
as §1

Test [4] has the same target. Description: Non-competitive inhibition of N-terminal His6-tagged human CDC25B (377 to 550 residues) expressed in Escherichia coli BL21(DE3) cells using OMFP as substrate by double reciprocal Lineweaver-Burk plot analysis. Put shortly: as §1
For test [5], the target named is T1, M-phase inducer phosphatase 2 (Homo sapiens). Description: Inhibition of N-terminal His6-tagged human CDC25B (377 to 550 residues) expressed in Escherichia coli BL21(DE3) cells at 3 uM by spectrofluorimetric analysis. In a few lines:
(§2)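 Intrinsic fluorescence of 1 µM recombinant CDC25B in 20 mM Tris·HCl pH 7.8, 0.5 mM TCEP, 0.5% (v/v) DMSO, recorded at 20°C with 280 nm excitation and 10 nm slits, without or with added NPA derivative. OMFP substrate omitted.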

Test [6] has the same target. Put plainly: Inhibition of N-terminal His6-tagged human CDC25B (377 to 550 residues) expressed in Escherichia coli BL21(DE3) cells at 4 uM by spectrofluorimetric analysis. Put shortly: as §2
Test [7] addresses T3, M-phase inducer phosphatase 1 (Homo sapiens, UniProt P30304).
T3 sequence (P30304 whole entry): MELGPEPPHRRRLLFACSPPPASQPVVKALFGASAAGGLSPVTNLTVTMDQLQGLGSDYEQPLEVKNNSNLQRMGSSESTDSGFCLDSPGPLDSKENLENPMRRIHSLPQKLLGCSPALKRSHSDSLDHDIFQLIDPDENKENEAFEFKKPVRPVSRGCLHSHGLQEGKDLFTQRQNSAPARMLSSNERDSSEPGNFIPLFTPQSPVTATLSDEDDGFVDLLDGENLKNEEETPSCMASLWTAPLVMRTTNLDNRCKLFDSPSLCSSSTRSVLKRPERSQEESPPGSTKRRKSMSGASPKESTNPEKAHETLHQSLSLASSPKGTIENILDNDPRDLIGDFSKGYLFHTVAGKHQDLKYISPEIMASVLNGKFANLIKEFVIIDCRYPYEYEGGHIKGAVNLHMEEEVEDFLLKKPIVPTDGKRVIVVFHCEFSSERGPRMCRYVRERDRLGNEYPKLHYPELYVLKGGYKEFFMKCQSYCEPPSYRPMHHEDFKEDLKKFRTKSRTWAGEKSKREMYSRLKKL
Put plainly: Inhibition of N-terminal His6-tagged human CDC25A (336 to 508 residues) expressed in Escherichia coli BL21(DE3) cells using OMFP as substrate by double reciprocal Lineweaver-Burk plot analysis. In a few lines: as §1

Test [8] deals with T4, M-phase inducer phosphatase 3 (Homo sapiens, UniProt P30307).
T4 sequence (P30307 whole entry): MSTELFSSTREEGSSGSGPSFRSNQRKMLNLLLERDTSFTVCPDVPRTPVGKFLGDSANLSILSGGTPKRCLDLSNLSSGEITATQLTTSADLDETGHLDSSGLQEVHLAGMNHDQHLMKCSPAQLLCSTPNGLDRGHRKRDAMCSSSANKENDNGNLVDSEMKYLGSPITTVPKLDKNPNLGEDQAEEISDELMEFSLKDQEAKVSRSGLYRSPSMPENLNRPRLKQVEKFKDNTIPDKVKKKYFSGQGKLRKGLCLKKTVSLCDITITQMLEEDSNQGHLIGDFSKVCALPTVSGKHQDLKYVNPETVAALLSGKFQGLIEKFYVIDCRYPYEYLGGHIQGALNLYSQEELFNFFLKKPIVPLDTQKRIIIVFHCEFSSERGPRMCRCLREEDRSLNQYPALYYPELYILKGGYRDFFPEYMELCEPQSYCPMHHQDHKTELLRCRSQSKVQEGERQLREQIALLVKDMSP
Description: Inhibition of N-terminal His6-tagged human CDC25C (280 to 454 residues) expressed in Escherichia coli BL21(DE3) cells using OMFP as substrate by double reciprocal Lineweaver-Burk plot analysis. In a few lines:
as §1

The target of test [9] is T1, M-phase inducer phosphatase 2 (Homo sapiens). Description: Inhibition of N-terminal His6-tagged human CDC25B (377 to 550 residues) expressed in Escherichia coli BL21(DE3) cells at 1.5 uM by spectrofluorimetric analysis. In a few lines:
as §2

Activity calls are given as the source filed them. The calls are words filed in the database; no cut-off is given here.

With `CCOC(=O)c1cccc(Nc2cccc3ccccc23)c1`, the outcome in the test with A2058 was Active. Further, in test [1], the inhibition entry was “Active”. This molecule also displayed an inhibition constant (Ki) in test [2] of 7.3 µM.
`O=C(O)c1ccccc1C(=O)c1cccc2ccccc12` came in with a Ki in [3] of 69 µM. Besides, the inhibition entry in test [1] was “Active”.
`COc1ccc(C(=O)c2ccccc2C(=O)O)c2ccccc12`: the inhibition entry in test [1] is “Active”. For the same molecule, affinity in test [4] was put at a Ki of 7.1 µM.
On to `CCOC(=O)c1ccccc1C(=O)c1cccc2ccccc12`, for which the Ki in test [3] was 54 µM. Besides, the inhibition entry in test [1] was “Active”.
For the molecule `O=C(O)c1ccccc1Nc1ccc(O)c2ccccc12`, the inhibition entry in test [1] was “Active”. The same molecule showed a Ki in [4] of 2.7 µM.
Consider `CCOC(=O)c1ccccc1Nc1cc(OC)cc2ccccc12`, for which the inhibition result in test [1] is “Active”. Further, in test [2], the Ki is 12.5 µM.
As for `O=C(O)c1ccccc1Nc1cccc2ccccc12`, the inhibition result in test [1] is “Active”. This molecule showed a Ki in test [2] of 22 µM.
For `CCOC(=O)c1cccc(Nc2cccc3c(O)cccc23)c1`, the inhibition result in [1] is “Active”. This molecule came in with a Ki in test [4] of 4.9 µM.
`O=C(O)c1cccc(Nc2cc(O)cc3ccccc23)c1`: the inhibition result in test [1] was “Active”. This molecule showed a Ki in [4] of 5.8 µM.
With `Nc1cccc2c(Nc3ccccc3C(=O)O)cccc12`, in test [1], the inhibition entry was “Active”. The inhibition constant Ki in test [4] was 6.5 µM.
As to `CCOC(=O)c1cccc(Nc2ccc(OC)c3ccccc23)c1`, in test [1], the inhibition entry was “Active”. This molecule also had an inhibition constant (Ki) in [4] of 11.9 µM.
As to `COc1ccc(Nc2cccc(C(=O)O)c2)c2ccccc12`, the inhibition result in test [1] was “Active”. In addition, the inhibitory constant (Ki) in test [2] amounted to 45 µM.
For the molecule `O=C(O)c1cccc(Nc2ccc(O)c3ccccc23)c1`, the inhibition result in test [1] was “Active”. In test [2], this molecule returned a Ki of 6.4 µM.
For the molecule `COc1ccc(Nc2ccccc2C(=O)O)c2ccccc12`, the inhibition entry in [1] is “Active”. In test [2], this molecule showed a Ki of 6.1 µM.
In test [3], `COc1cc(C(=O)c2ccccc2C(=O)O)c2ccccc2c1` displayed an inhibition constant Ki of 36 µM. The inhibition entry in test [1] is “Active”.
As to `O=C(O)c1ccccc1Nc1cc(O)cc2ccccc12`, the inhibition result in [1] was “Active”. In test [4], this molecule registered an inhibitory constant (Ki) of 5.1 µM.
`c1ccc(Nc2cccc3ccccc23)cc1` registered a Ki in test [3] of 32 µM. In addition, the inhibition entry in [1] was “Active”.
As to `Nc1ccc(Nc2cccc(C(=O)O)c2)c2ccccc12`, the inhibition entry in test [5] and in test [1] was “Active” in each case. In test [4], the Ki stood at 1.4 µM.
Regarding `CCOC(=O)c1cccc(Nc2cccc3c(N)cccc23)c1`, the inhibition result in test [1] was “Active”. The same molecule yielded a Ki in test [4] of 36 µM.
With `O=C(O)c1cccc(Nc2cccc3c(O)cccc23)c1`, the inhibition entry in test [1] was “Active”. The Ki in [4] was found to be 2.9 µM.
In test [3], `O=C(O)c1cccc(Nc2cccc3ccccc23)c1` came in with a Ki of 30 µM. For the same molecule, the inhibition result in test [1] is “Active”.
Consider `O=C(O)c1ccccc1C(=O)c1cc(O)cc2ccccc12`, for which, in test [1], the inhibition result was “Active”. In addition, the affinity in test [4] corresponds to a Ki of 34 µM.
As to `CCOC(=O)c1ccccc1Nc1cccc2ccccc12`, the inhibition entry in test [6] is “inactive”. In [1], the inhibition entry is “Active”. Besides, the values for the Ki in test [2], in test [7] and in test [8] were 2.8 µM, 0.6 µM and 0.4 µM, respectively.
Take `Nc1cccc2c(Nc3cccc(C(=O)O)c3)cccc12` [listing 1 of 3 here]: the Ki in [7] turned out to be 0.6 µM; in test [8], 4 µM.
Consider `CCOC(=O)c1ccccc1Nc1ccc(OC)c2ccccc12`, for which the inhibition result in test [1] is “Active”. In test [4], this molecule showed a Ki of 6.9 µM.
For `COc1cc(Nc2ccccc2C(=O)O)c2ccccc2c1`, the inhibition result in test [1] was “Active”. Also, the Ki in test [4] came out at 16.9 µM.
For `Nc1cccc2c(Nc3cccc(C(=O)O)c3)cccc12` [listing 2 of 3 here], the inhibition result in test [9] and in test [1] was “Active” throughout.
On to `CCOC(=O)c1ccccc1Nc1cccc2c(O)cccc12`, for which, in test [1], the inhibition result is “Active”. In test [4], this molecule registered a Ki of 7.4 µM.
On to `CCOC(=O)c1ccccc1Nc1cccc2c(N)cccc12`, for which, in [1], the inhibition result is “Active”. This molecule also registered a Ki in [4] of 9.9 µM.
For the molecule `O=C(O)c1ccccc1Nc1cccc2c(O)cccc12`, in [1], the inhibition entry is “Active”. The molecule also registered a Ki in [4] of 13.4 µM.
As to `COc1cc(Nc2cccc(C(=O)O)c2)c2ccccc2c1`, the inhibition entry in test [1] is “Active”. For the same molecule, in [2], the Ki came out at 55 µM.
In [4], `Nc1cccc2c(Nc3cccc(C(=O)O)c3)cccc12` [listing 3 of 3 here] returned a Ki of 0.8 µM.

What is called Ki is a measure of affinity in units of concentration, obtained from inhibition or displacement. Lower therefore signals higher affinity.
